ChEMBL document CHEMBL1165943, “Design and synthesis of new anticancer pyrimidines with multiple-kinase inhibitory effect” (Bioorg Med Chem, 2010)

How the values were obtained:
Type in all cases: functional
[1] = Cytotoxicity against human Hs 578T cells assessed as cell growth at 10 uM; conditions: read-out: Activity
In short: (§1)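 Single-concentration screen at 10 μM across the 60-cell-line panel (nine tissue types); growth percentage recorded per cell line, with inhibition taken as 100 minus growth percentage.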

Malme-3M = test: Cytotoxicity against human MALME-3M cells assessed as cell growth at 10 uM; conditions: for growth at 10 µM: Homo sapiens, Malme-3M, read-out: Activity
In short: (§2)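 Single-dose screen at 10 μM across the 60-cell-line panel. Cells grown in RPMI 1640 with 5% FBS and 2 mM L-glutamine, seeded at 5,000–40,000 cells/well according to doubling time, and treated 24 h later. Exposure lasted 48 h at 37 °C, 5% CO₂. Adherent cells were fixed with cold TCA, suspension cells were fixed settled, and both were stained with SRB and read at 515 nm. Growth % was recorded, with inhibition % = 100 − growth %.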

UACC-257 = test: Cytotoxicity against human UACC257 cells assessed as cell growth at 10 uM; conditions: for growth at 10 µM: Homo sapiens, UACC-257, read-out: Activity; in short: as §2
SK-MEL-5 = test: Cytotoxicity against human SK-MEL-5 cells assessed as cell growth at 10 uM; conditions: for growth at 10 µM: Homo sapiens, SK-MEL-5, read-out: Activity; in short: as §2
CCRF-CEM = test: Cytotoxicity against human CCRF-CEM cells assessed as cell growth at 10 uM; conditions: for growth at 10 µM: Homo sapiens, CCRF-CEM, read-out: Activity; in short: as §1
EKVX = test: Cytotoxicity against human EKVX cells assessed as cell growth at 10 uM; conditions: for growth at 10 µM: Homo sapiens, EKVX, read-out: Activity; in short: as §1
RXF 393 = test: Cytotoxicity against human RXF393 cells assessed as cell growth at 10 uM; conditions: for growth at 10 µM: Homo sapiens, RXF 393, read-out: Activity; in short: as §2
SW-620 = test: Cytotoxicity against human SW620 cells assessed as cell growth at 10 uM; conditions: for growth at 10 µM: Homo sapiens, SW-620, read-out: Activity; in short: as §2
A549 = test: Cytotoxicity against human A549 cells assessed as cell growth at 10 uM; conditions: for growth at 10 µM: Homo sapiens, A549, read-out: Activity; in short: as §1
M14 = test: Cytotoxicity against human M14 cells assessed as cell growth at 10 uM; conditions: for growth at 10 µM: Homo sapiens, M14, read-out: Activity; in short: as §2
NCI-H322M = test: Cytotoxicity against human NCI-H322M cells assessed as cell growth at 10 uM; conditions: for growth at 10 µM: Homo sapiens, NCI-H322M, read-out: Activity; in short: as §2
SK-MEL-28 = test: Cytotoxicity against human SK-MEL-28 cells assessed as cell growth at 10 uM; conditions: for growth at 10 µM: Homo sapiens, SK-MEL-28, read-out: Activity; in short: as §2
SF-295 = test: Cytotoxicity against human SF295 cells assessed as cell growth at 10 uM; conditions: for growth at 10 µM: Homo sapiens, SF-295, read-out: Activity; in short: as §2
MDA-MB-435 = test: Cytotoxicity against human MDA-MB-435 cells assessed as cell growth at 10 uM; conditions: read-out: Activity; in short: as §2
PC-3 = test: Cytotoxicity against human PC3 cells assessed as cell growth at 10 uM; conditions: for growth at 10 µM: Homo sapiens, PC-3, read-out: Activity; in short: as §2
SK-OV-3 = test: Cytotoxicity against human SKOV3 cells assessed as cell growth at 10 uM; conditions: for growth at 10 µM: Homo sapiens, SK-OV-3, read-out: Activity; in short: as §2
NCI-H460 = test: Cytotoxicity against human NCI-H460 cells assessed as cell growth at 10 uM; conditions: for growth at 10 µM: Homo sapiens, NCI-H460, read-out: Activity; in short: as §2
SNB-19 = test: Cytotoxicity against human SNB19 cells assessed as cell growth at 10 uM; conditions: read-out: Activity; in short: as §2
OVCAR-5 = test: Cytotoxicity against human OVCAR5 cells assessed as cell growth at 10 uM; conditions: for growth at 10 µM: Homo sapiens, OVCAR-5, read-out: Activity; in short: as §2
COLO 205 = test: Cytotoxicity against human COLO205 cells assessed as cell growth at 10 uM; conditions: for growth at 10 µM: Homo sapiens, COLO 205, read-out: Activity; in short: as §1
HOP-92 = test: Cytotoxicity against human HOP92 cells assessed as cell growth at 10 uM; conditions: for growth at 10 µM: Homo sapiens, HOP-92, read-out: Activity; in short: as §1
[2] = Cytotoxicity against human […] cells assessed as cell growth at 10 uM; conditions: for growth at 10 µM: Homo sapiens, RPMI8266, read-out: Activity; in short: as §2
TK-10 = test: Cytotoxicity against human TK10 cells assessed as cell growth at 10 uM; conditions: for growth at 10 µM: Homo sapiens, TK-10, read-out: Activity; in short: as §2
SN12C = test: Cytotoxicity against human SN12C cells assessed as cell growth at 10 uM; conditions: for growth at 10 µM: Homo sapiens, SN12C, read-out: Activity; in short: as §2

SMILES | growth at 10 µM [1] | growth at 10 µM (Malme-3M) | growth at 10 µM (UACC-257) | growth at 10 µM (SK-MEL-5) | growth at 10 µM (CCRF-CEM) | growth at 10 µM (EKVX) | growth at 10 µM (SW-620) | growth at 10 µM (A549) | growth at 10 µM (M14) | growth at 10 µM (NCI-H322M) | growth at 10 µM (SK-MEL-28) | growth at 10 µM (SF-295) | growth at 10 µM (MDA-MB-435) | growth at 10 µM (PC-3) | growth at 10 µM (SK-OV-3) | growth at 10 µM (NCI-H460) | growth at 10 µM (SNB-19) | growth at 10 µM (OVCAR-5) | growth at 10 µM (COLO 205) | growth at 10 µM (TK-10) | further results
CC(=O)c1ccc(-c2ccc(-c3ccnc(Nc4cc(C(F)(F)F)cc(C(F)(F)F)c4)n3)cn2)cc1 | 110% | 124% | 102% | 101% | 99.4% | 113% | 109% | 104% | 109% | 103% | 95.8% | 110% | 115% | 89.8% | 93.5% | 106% | 110% | 109% | 110% | 106% | growth at 10 µM (RXF 393): 113%; growth at 10 µM (HOP-92): 103%; growth at 10 µM [2]: 97.8%; growth at 10 µM (SN12C): 93.6%
FC(F)(F)c1cc(Nc2nccc(-c3cccnc3)n2)cc(C(F)(F)F)c1 | 103% | 103% | 111% | 101% |  | 102% | 109% | 93.8% | 116% | 97.5% | 115% | 103% | 102% | 105% | 106% | 103% | 94% | 97% | 119% | 106% | growth at 10 µM (RXF 393): 79%; growth at 10 µM (SN12C): 88%
CC(=O)c1ccccc1-c1ccc(-c2ccnc(NC(=O)Nc3cc(C(F)(F)F)cc(C(F)(F)F)c3)n2)cn1 |  |  |  |  | 79.3% | 91% | 81.8% | 86.8% |  | 85% |  |  | 98.1% |  |  | 95.9% | 91.5% |  | 90.9% |  | Activity (Malme-3M): 105.41%; Activity (UACC-257): 92.59%; Activity (SK-MEL-5): 97.2%; Activity (RXF 393): 104.4%; Activity (M14): 102.28%; Activity (SK-MEL-28): 109.71%; Activity (SF-295): 110.95%; Activity (PC-3): 74.12%; Activity (SK-OV-3): 91.88%; Activity (OVCAR-5): 113.85%; growth at 10 µM (HOP-92): 89.9%; Activity [2]: 98.17%; Activity (TK-10): 102.3%; Activity (SN12C): 96.07%
CC(=O)c1ccccc1-c1ccc(-c2ccnc(NC(=O)Nc3cc(C(F)(F)F)cc(C(F)(F)F)c3)n2)cn1.Cl |  |  | 102% | 103% |  |  |  |  | 98.2% |  | 103% |  |  | 89.9% | 76.5% |  |  |  |  | 90.3% | Activity (Malme-3M): 85.32%; Activity (CCRF-CEM): 88.36%; Activity (EKVX): 87.92%; Activity (RXF 393): 130.46%; Activity (SW-620): 95.07%; Activity (A549): 93.55%; Activity (NCI-H322M): 92.06%; Activity (SF-295): 80.92%; Activity (NCI-H460): 93.37%; Activity (OVCAR-5): 81.55%; Activity (COLO 205): 88.27%; Activity (HOP-92): 101%; Activity [2]: 75.92%; growth at 10 µM (SN12C): 88.4%
O=C(Nc1cc(C(F)(F)F)cc(C(F)(F)F)c1)Nc1nccc(-c2ccc(Nc3ccccc3)nc2)n1 | 102% | 151% | 112% | 107% | 96.8% | 134% | 98.8% | 105% | 94.2% | 144% | 99.8% | 137% | 129% | 93.5% | 83.3% | 103% | 109% | 87% | 136% | 123% | growth at 10 µM (HOP-92): 116%; growth at 10 µM [2]: 102%; growth at 10 µM (SN12C): 106%
Cc1ccc(Nc2nc(C)cc(-c3cccnc3)n2)c(C)c1 | 95.9% | 107% | 100% | 89.8% | 95.4% | 96.1% | 97.5% | 90.3% | 114% | 100% | 108% | 98.3% | 95.4% | 91.7% | 104% | 95.7% | 101% | 106% | 122% | 118% | growth at 10 µM (RXF 393): 90.7%; growth at 10 µM (HOP-92): 86.9%; growth at 10 µM [2]: 86.7%; growth at 10 µM (SN12C): 91.2%
Cc1cc(-c2cccnc2)nc(NC(=O)c2cccc(C(F)(F)F)c2)n1 | 107% | 105% | 99.6% | 99% | 94.8% | 101% | 105% | 97.4% | 109% | 100% | 108% | 101% | 100% | 99.2% | 101% | 103% | 90.8% | 95.7% | 119% | 102% | growth at 10 µM (RXF 393): 90.8%; growth at 10 µM (HOP-92): 107%; growth at 10 µM [2]: 98.6%; growth at 10 µM (SN12C): 95.3%
c1ccc(-c2ccc(-c3ccnc(Nc4ccc(N(c5ccccc5)c5ccccc5)cc4)n3)cn2)cc1 | 76.8% | 65.2% | 106% | 118% | 73.1% | 103% | 78.3% | 77.1% | 90.2% | 88.5% | 118% | 124% | 98.5% | 87.1% | 119% | 84.4% | 135% | 106% | 116% | 113% | growth at 10 µM (RXF 393): 99.4%; growth at 10 µM (HOP-92): 151%; growth at 10 µM [2]: 110%
FC(F)(F)c1cc(Nc2nccc(-c3ccc(Nc4ccccc4)nc3)n2)cc(C(F)(F)F)c1 | 101% | 117% | 99.5% | 99.1% | 96.6% | 108% | 101% | 96.2% | 111% | 96.6% | 110% | 112% | 108% | 95.2% | 89.9% | 109% | 91.6% | 97.3% | 104% | 119% | growth at 10 µM (RXF 393): 107%; growth at 10 µM (HOP-92): 100%; growth at 10 µM [2]: 98.3%
FC(F)(F)c1cc(Nc2nccc(-c3ccc(-c4ccccc4)nc3)n2)cc(C(F)(F)F)c1 | 94.8% | 123% | 113% | 102% | 89.7% | 101% | 110% | 97.3% | 81.4% | 99.7% | 109% | 114% | 109% | 90.3% | 94.6% | 107% | 109% | 111% | 95.6% | 99.5% | growth at 10 µM (RXF 393): 143%; growth at 10 µM (HOP-92): 89.7%; growth at 10 µM [2]: 96.2%; growth at 10 µM (SN12C): 86.1%
